Rows were chosen to be rich in hits. Some 3.5% of all compounds tested hit in one or more screens of this group.
RGS4 pot = RGS4 potentiators or activators, primary screen, cell-based, HEK293 M3R inducible RGS4, calcium flux. carbachol calcium flux Fluo4; hits give low values. B-score at 10 µM. actives 0.92% (n = 310,000). AID 463111, 2010;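 active means B-score of the integrated calcium signal more than 4 SD below the library mean, with starting fluorescence not abnormally high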;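 further: negative B-score means reduced calcium response which marks RGS4 activation or potentiation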
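test system = M3R-expressing HEK293 line, RGS4 induced by doxycycline | probe or stimulus = carbachol at ECmax as muscarinic agonist stimulus | timing = dye loading 30 min 37 °C, buffer rest 30 min RT | signal = calcium dye Fluo4 fluorescence | evaluation = B score from integrated fluorescence ratio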
MrgX1 agonist = agonists of human MrgX1 receptor, primary screen, HEK293 cells, Fluo-4 calcium flux | Mas-related G-protein coupled receptor member X1 (Homo sapiens), Q96LB2 | Fluo-4 calcium fluorescence, agonist mode; hits give high values | B-score at 10 µM | actives 0.44% (n = 310,000) | AID 588627, 2011;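 active means calcium response B-score plate-corrected fluorescence ratio at least 3 library SD, with starting fluorescence B-score inside 5 SD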
Target sequence (Q96LB2 whole entry, looked up): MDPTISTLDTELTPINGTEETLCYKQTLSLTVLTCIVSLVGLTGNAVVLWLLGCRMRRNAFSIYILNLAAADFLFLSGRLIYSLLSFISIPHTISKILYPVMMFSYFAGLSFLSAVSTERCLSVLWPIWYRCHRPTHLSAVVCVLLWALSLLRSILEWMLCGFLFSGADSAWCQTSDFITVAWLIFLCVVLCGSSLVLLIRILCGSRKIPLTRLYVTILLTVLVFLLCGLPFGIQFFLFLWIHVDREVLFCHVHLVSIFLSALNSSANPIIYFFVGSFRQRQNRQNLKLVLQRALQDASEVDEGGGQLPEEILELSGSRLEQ
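Test system: HEK293 cells stably expressing human MrgX1 receptor; amount: 15,000 cells per well; doses: compound delivered in addition one of three; times: overnight plating before 1 h dye loading; detection: Fluo-4 NW calcium-flux fluorescence, kinetic read; read-out basis: B-scored fluorescence response ratio; controls: positive and negative controls per plate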
MrgX1 allo act = positive allosteric modulators of MrgX1, primary screen, HEK293 cells, Fluo-4 calcium flux; Mas-related G-protein coupled receptor member X1 (Homo sapiens), Q96LB2; FDSS; hits give high values; B-score at 10 µM; actives 0.63% (n = 310,000); AID 588675, 2011;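 active means plate-corrected calcium response at least 3 library SD above typical, normal starting fluorescence, not activating the receptor alone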;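 further: compound read alongside a low EC10 to EC30 dose of BAM8-22 agonist; peak minus trough fluorescence over baseline measured at the second addition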
MrgX1 antagonist = antagonists of human MrgX1 receptor, primary screen, HEK293 cells, Fluo-4 calcium flux. B-score at 10 µM. BAM8-22 antagonism; hits give low values. actives 1.3% (n = 310,000). Mas-related G-protein coupled receptor member X1 (Homo sapiens), Q96LB2;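 active means calcium-response B-score plate-corrected more than 3 library SD below zero, starting fluorescence within 5 deviations, no agonist response on first addition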;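 further: peak minus trough fluorescence over baseline after final BAM8-22 challenge near maximal dose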
RGS4 block = RGS4 inhibitors, primary screen, cell-based, HEK293 M3R inducible RGS4, calcium flux; Fluo-4 calcium flux; hits give high values; triggered by carbachol at its EC20; B-score at 10 µM; actives 0.45% (n = 310,000);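 active means B-score, a plate-corrected calcium signal, over three deviations above library mean, with baseline fluorescence within five deviations of library mean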;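 further: RGS4 expression induced by doxycycline in cells with stable M3 receptor; B-score is computed from the integrated fluorescence ratio over baseline after carbachol; higher B-score means a larger calcium signal and so more RGS4 inhibition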
Target sequence (P49798 whole entry, looked up): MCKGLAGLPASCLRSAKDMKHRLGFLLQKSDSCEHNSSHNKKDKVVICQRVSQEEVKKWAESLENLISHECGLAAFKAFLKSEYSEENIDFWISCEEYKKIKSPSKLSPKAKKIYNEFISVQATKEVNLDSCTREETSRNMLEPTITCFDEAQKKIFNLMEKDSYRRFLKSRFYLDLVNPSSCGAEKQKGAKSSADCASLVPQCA
MrgX1 antag conf = MrgX1 receptor antagonists, duplicate retest, confirmation, HEK293 cells, Fluo-4 calcium flux; shares compounds with MrgX1 antagonist; BAM8-22 calcium flux; hits give low values; remaining BAM8-22 calcium response % of control (hits give low values), % at 10 µM; actives 19% (n = 2,300);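 active means remaining agonist calcium response no higher than 100% minus 3 SD of agonist-only control wells, with starting fluorescence near control levels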;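 further: agonist BAM8-22 given at a near maximal EC90 to ECmax level; peak minus minimum fluorescence divided by baseline after agonist addition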
HEK293 Ca flux = nonspecific calcium signal in parental HEK293, confirmation, counter-screen for MrgX1 antagonist project, parental HEK293 cells, Fluo-4 calcium flux | Fluo-4 calcium fluorescence, FDSS | fluorescence ratio F(max-min)/F0 at 10 µM | shares compounds with MrgX1 antagonist | actives 2% (n = 4,000);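 active means duplicate-averaged calcium fluorescence ratio at least three times the standard deviation of buffer wells, a nonspecific response in parental cells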
HEK293 Ca counter = calcium response in parental HEK293 cells, primary screen, counter-screen for MrgX1 allosteric activator project, cell-based, Fluo-4 calcium flux, duplicate; shares compounds with MrgX1 antagonist; Fluo-4 fluorescence ratio; hits give high values; fluorescence ratio F(max-min)/F0 at 10 µM; actives 0.4% (n = 4,000);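 active means calcium fluorescence ratio, averaged over duplicates, at least 3 SD of the buffer-well ratio, meaning a nonspecific response in receptor-free cells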;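 further: untransfected parental HEK293 lacking MrgX1 used as counterscreen for MrgX1 allosteric activators; fluorescence change taken during the second addition on a kinetic imager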
HEK293 Ca cntr2 = calcium response in parental HEK293 cells, primary screen, counter-screen for MrgX1 agonist project, cell-based, Fluo-4 calcium flux, duplicate, agonist mode. AID 624115, 2012. fluorescence ratio F(max-min)/F0 at 10 µM. actives 8.7% (n = 4,000). shares compounds with MrgX1 antagonist. Fluo-4 calcium fluorescence (FDSS); hits give high values;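 active means calcium fluorescence ratio at least three times the spread of buffer wells, meaning a non-specific response in parental cells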
* hit, by the source's call; i = inactive; . = no result shown.

SMILES	RGS4 pot	MrgX1 agonist	MrgX1 allo act	MrgX1 antagonist	RGS4 block	MrgX1 antag conf	HEK293 Ca flux	HEK293 Ca counter	HEK293 Ca cntr2
Cc1ccc(CNC(=O)NC2CCCCC2)cc1	i	i	i	-5.1*	i	i	i	i	i
CCC(=O)Nc1ccc(NC(=S)Nc2ccccc2)cc1	i	i	i	-4.8*	i	i	i	i	i
O=C(NNC(=S)NC(=O)c1ccccc1[N+](=O)[O-])c1ccccc1	i	i	i	i	i	.	.	.	.
O=S(=O)(NC1c2cccc3cccc(c23)C1N1CCNCC1)c1ccc(Cl)cc1 (stereo not given)	i	i	i	-5.8*	i	84%*	i	i	i
COc1cccc(C(O)c2nc3ccccc3n2C(C)C)c1 (stereo not given)	i	i	i	-6.3*	i	i	i	i	i
Cc1ccc(C)n1-c1ccc(C(=O)NCC2CCCO2)cc1 (stereo not given)	.	i	i	i	.	.	.	.	.
Brc1ccc(-n2cnc(-c3ccccc3)c2)cc1	i	i	i	i	i	.	.	.	.
COC(=O)c1cc(OC)c(OC)cc1NC(=S)NC(=O)c1ccco1	i	i	i	i	i	.	.	.	.
Cc1ccc(S(=O)(=O)CCc2nc3ccccc3[nH]2)cc1C	i	i	i	-4.7*	i	i	i	i	i
O=C1OCC2=C1C(c1ccc(F)cc1)CC(=O)N2c1ccc(F)cc1 (stereo not given)	i	i	i	i	i	.	.	.	.
Cc1cc(NC(=O)C(C)SCC(=O)Nc2ccccc2N2CCCC2)no1 (stereo not given)	i	i	i	-11*	i	76%*	i	i	i
COc1ccc(NC(=O)Cn2nnc(-c3ccccc3NC(=O)c3cccs3)n2)cc1	i	i	i	-7*	i	i	i	i	i
O=C(Nc1cc(S(=O)(=O)N2CCOCC2)ccc1N1CCOCC1)c1cnccn1	i	i	i	-4.8*	i	i	i	i	i
CN(C)c1ccc(C(CNS(=O)(=O)c2ccc([N+](=O)[O-])cc2)N2CCCC2)cc1 (stereo not given)	i	i	i	i	i	.	.	.	.
COc1cccc(-c2nnc(SCC(=O)Nc3ccc4c(c3)OCCO4)n2Cc2ccco2)c1	i	i	i	-6.4*	i	i	i	i	i
CCOc1ccc(CNC(=O)c2ccc3c(c2)N(CC)CCS3)cc1	i	i	i	-6.6*	i	82%*	i	i	i
Fc1ccc(NC(=S)Nc2cccnc2)cc1Cl	i	i	i	-5.6*	i	i	i	i	i
O=C1N/C(=C/c2ccc(N3CCOCC3)o2)C(=O)N1c1ccccc1	.	i	i	i	.	.	.	.	.
CCOc1ccc(N(C)C(=O)CCc2nnc3ccc(N4CCCCC4)nn23)cc1	i	i	i	i	i	.	.	.	.
CCCCCCCCN1[C@@H](CC(=O)OC)c2cc(F)ccc2S1(=O)=O	i	i	i	i	i	.	.	.	.
O=C(NC1CCN(S(=O)(=O)c2cccc(Cl)c2)CC1)C1CCCCC1	i	i	i	i	i	.	.	.	.
CCCC(c1nnnn1CS(=O)(=O)c1ccc(C)cc1)N1CCN(CC)CC1 (stereo not given)	i	i	i	i	i	.	.	.	.
O=C(c1ccccc1)N1CCN(c2ncnc3sc4c(c23)CCC4)CC1	i	i	i	-5.1*	i	i	i	i	i
Cc1c(NC(=S)N/N=C/c2ccc(Br)cc2)c(=O)n(-c2ccccc2)n1C	i	i	i	i	i	.	.	.	.
Cn1nc(N)c2c(-c3ccc(Cl)cc3)c(C#N)c(N)nc21	i	i	i	-4.7*	i	i	i	i	i
SMILES	RGS4 pot	MrgX1 agonist	MrgX1 allo act	MrgX1 antagonist	RGS4 block	MrgX1 antag conf	HEK293 Ca flux	HEK293 Ca counter	HEK293 Ca cntr2
CCOC(=O)C1CCCN(C(=O)CCc2ccccc2)C1 (stereo not given)	i	i	i	-6.1*	i	i	i	i	i
CC(=O)Nc1cccc(NC(=O)CCN2C(=O)c3ccccc3S2(=O)=O)c1	i	i	i	i	i	.	.	.	.
CCCSCCCNC(=O)CC1Oc2ccccc2NC1=O (stereo not given)	i	i	i	-4.9*	i	i	i	i	i
O=C(NC1CCCC1)C(c1ccncc1)N(C(=O)c1csnn1)C1CCCC1 (stereo not given)	i	i	i	i	i	.	.	.	.
Cc1ccccc1CS(=O)(=O)Cc1ccc(C(=O)NCc2cccnc2)o1	i	i	i	i	i	.	.	.	.
O=C(CN1C(=O)C2C3c4ccccc4C(c4ccccc43)C2C1=O)N1CCOCC1 (stereo not given)	i	i	i	-5.2*	i	i	i	i	i
O=C(Nc1cccnc1)c1cc(-c2ccc(Br)cc2)on1	i	i	i	-8.7*	i	i	i	i	i
O=S(=O)(Nc1nc(-c2ccccc2)cs1)c1cccc(C(F)(F)F)c1	i	i	i	-7.4*	i	i	i	i	i
Oc1ccc(Cl)cc1/C=C/c1ccc2cccc(O)c2n1	i	.	.	.	i	.	.	.	.
O=C(O)COc1ccc(Cl)cc1CO	i	i	i	-4.7*	i	i	i	i	i
Cc1cc(NC(=O)CNC(=O)C2CCCCC2)no1	.	i	i	-5.3*	.	i	i	i	i
CN(Cc1ccccc1)Cc1c[nH]c2ccccc12	i	i	i	i	i	.	.	.	.

Bioassay records: PubChem BioAssay, Johns Hopkins Ion Channel Center
